pIC50: −log10 of the molar value. Values after ≈ are worked out from the molar mass of the structure shown. One block for each compound: values may come before it.
Experiments:
physchem = conditions: pH 6.8
in vitro = conditions: human, liver microsomes
Rattus norvegicus = organism: Rattus norvegicus; experiment: in vitro; conditions: liver microsomes
[1] = target: T1, Neuropeptide Y receptor type 5 (Mus musculus, UniProt O70342); experiment: Displacement of [125I]PYY from mouse NPY-Y5 receptor
T1 sequence (O70342 whole entry): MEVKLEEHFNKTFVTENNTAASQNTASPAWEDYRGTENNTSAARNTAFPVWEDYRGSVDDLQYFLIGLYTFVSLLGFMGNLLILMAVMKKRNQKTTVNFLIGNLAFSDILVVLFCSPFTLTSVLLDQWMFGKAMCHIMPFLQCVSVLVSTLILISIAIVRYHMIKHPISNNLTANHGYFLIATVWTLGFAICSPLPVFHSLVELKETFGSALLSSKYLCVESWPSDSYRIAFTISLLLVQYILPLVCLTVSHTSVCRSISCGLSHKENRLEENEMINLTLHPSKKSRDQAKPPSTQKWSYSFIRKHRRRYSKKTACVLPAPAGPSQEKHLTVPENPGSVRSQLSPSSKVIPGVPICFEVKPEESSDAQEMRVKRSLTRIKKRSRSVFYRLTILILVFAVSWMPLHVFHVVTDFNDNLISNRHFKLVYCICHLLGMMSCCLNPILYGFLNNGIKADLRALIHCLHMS

Mus musculus [2] = experiment: Antiobesity activity in DIO mouse assessed as reduction of [cPP1to7, NPY19 to 23, Ala31, Aib32, Gln42]-induced food intake at 12.5 mg/kg, po administered 1 hr prior to [cPP1to7, NPY19 to 23, Ala31, Aib32, Gln42] induction measured after 2 hrs relative to vehicle-treated control; format: functional; design: scale not given: the % may be the effect or the level left
Outline: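 Mice received oral compound at 12.5 mg/kg 1 h before treatment with a Y5-selective agonist peptide. Food intake was then compared with the increase the agonist induces.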

Mus musculus [3] = experiment: Antiobesity activity against DIO mouse assessed as reduction of body weight administered as po bid measured for 21 days; format: functional, organism-based
Outline: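 Diet-induced obese mice were dosed orally for 21 days, with body weight gain compared against a control group (n = 7).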

Mus musculus [4] = experiment: Toxicity in mouse assessed as appearance of abnormal behavior at 6.25 to 25 mg/kg, po bid measured for 21 days; format: organism-based; design: dose 6.25-25 mg/kg, route oral; conditions: in vivo, 504 h
Outline: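 Diet-induced obese mice were given compound orally for 21 days and watched for abnormal behavior during dosing.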

[5] = Drug uptake in mouse CSF at 0.5 mg/kg, iv at 30 mins; format: ADME, organism-based, Cerebrospinal fluid; design: dose 0.5 mg/kg, route intravenous; conditions: read-out: Drug uptake
Outline: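 CSF drug concentration was measured 30 min after a 0.5 mg/kg intravenous dose.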

SMILES: CCS(=O)(=O)c1ccc2nc(C(F)(F)c3ccc(-c4ccccc4)cc3)[nH]c2c1
solubility kinetic (physchem): 0.3 µM (≈ 0.124 µg/mL) | remaining at 0.5 h (in vitro): 0.1% | remaining at 0.5 h (Rattus norvegicus): 78.3% | pIC50 [1]: 7.31

SMILES: CCS(=O)(=O)c1ccc2[nH]c(Oc3cccc(C(F)(F)F)c3)nc2c1
solubility kinetic (physchem): > 50 µM | remaining at 0.5 h (in vitro): > 99.9% | remaining at 0.5 h (Rattus norvegicus): 88.4% | pIC50 [1]: 7.39

SMILES: CCS(=O)(=O)c1ccc2[nH]c(C3(c4ccc(-c5ccccc5)cc4)CC3)nc2c1
solubility kinetic (physchem): 0.5 µM (≈ 0.201 µg/mL) | remaining at 0.5 h (in vitro): 88.5% | remaining at 0.5 h (Rattus norvegicus): 81.3% | pIC50 [1]: 6.22

SMILES: CCS(=O)(=O)c1ccc2nc(OCc3cccc(Cl)c3)[nH]c2c1
solubility kinetic (physchem): 49.9 µM (≈ 17.5 µg/mL) | remaining at 0.5 h (in vitro): 88.5% | remaining at 0.5 h (Rattus norvegicus): 37.9% | pIC50 [1]: 7.09

SMILES: CCS(=O)(=O)c1ccc2nc(Oc3ccc(C(F)(F)F)cc3)[nH]c2c1
solubility kinetic (physchem): > 50 µM | remaining at 0.5 h (in vitro): 95.2% | remaining at 0.5 h (Rattus norvegicus): 86.9% | pIC50 [1]: 7.01

SMILES: CCS(=O)(=O)c1ccc2[nH]c(Oc3ccccc3C(F)(F)F)nc2c1
solubility kinetic (physchem): > 50 µM | pIC50 [1]: 5.50

SMILES: CCS(=O)(=O)c1ccc2nc(Oc3ccc(-c4ccccc4)cn3)[nH]c2c1
solubility kinetic (physchem): 45.2 µM (≈ 17.2 µg/mL) | remaining at 0.5 h (in vitro): 89.2% | remaining at 0.5 h (Rattus norvegicus): > 99.9% | pIC50 [1]: 7.02

SMILES: CCS(=O)(=O)c1ccc2nc(Cc3ccc(-c4ccccc4)cc3)[nH]c2c1
solubility kinetic (physchem): 3 µM (≈ 1.13 µg/mL) | remaining at 0.5 h (in vitro): 87.6% | remaining at 0.5 h (Rattus norvegicus): 74.3% | pIC50 [1]: 6.95

These reach a higher pIC50 [1]. Values come first.

solubility kinetic (physchem): > 50 µM | remaining at 0.5 h (in vitro): 88.1% | remaining at 0.5 h (Rattus norvegicus): 37.6% | pIC50 [1]: 7.60
SMILES: CCS(=O)(=O)c1ccc2nc(OCCc3ccccc3)[nH]c2c1

solubility kinetic (physchem): > 50 µM | remaining at 0.5 h (in vitro): 92.8% | remaining at 0.5 h (Rattus norvegicus): 91.6% | pIC50 [1]: 7.65
SMILES: CCS(=O)(=O)c1ccc2[nH]c(Oc3ccc(OC(F)(F)F)cc3)nc2c1

solubility kinetic (physchem): 27.5 µM (≈ 10.1 µg/mL) | remaining at 0.5 h (in vitro): 63.7% | remaining at 0.5 h (Rattus norvegicus): 0.13% | pIC50 [1]: 7.92
SMILES: CCS(=O)(=O)c1ccc2[nH]c(SCc3cccc(Cl)c3)nc2c1

solubility kinetic (physchem): 4.2 µM (≈ 1.59 µg/mL) | remaining at 0.5 h (in vitro): 29.1% | remaining at 0.5 h (Rattus norvegicus): 77.3% | pIC50 [1]: 8.02
SMILES: CCS(=O)(=O)c1ccc2[nH]c(Oc3cccc(-c4ccccc4)c3)nc2c1

solubility kinetic (physchem): > 50 µM | remaining at 0.5 h (in vitro): 97.1% | remaining at 0.5 h (Rattus norvegicus): 86.2% | pIC50 [1]: 8.15
SMILES: CCS(=O)(=O)c1ccc2nc(Oc3cccc(OC(F)(F)F)c3)[nH]c2c1

solubility kinetic (physchem): > 50 µM | remaining at 0.5 h (in vitro): 97.9% | remaining at 0.5 h (Rattus norvegicus): 83.8% | pIC50 [1]: 8.36 | concentration at 0.5 h [5]: 1.7 ng/mL
SMILES: CCS(=O)(=O)c1ccc2nc(OCC(F)(F)c3ccccc3)[nH]c2c1

solubility kinetic (physchem): > 50 µM | pIC50 [1]: 8.39
SMILES: CCS(=O)(=O)c1ccc2[nH]c(Oc3ccc(-c4ccccn4)cc3)nc2c1

solubility kinetic (physchem): 6.1 µM (≈ 2.35 µg/mL) | remaining at 0.5 h (in vitro): > 99.9% | remaining at 0.5 h (Rattus norvegicus): 93.8% | pIC50 [1]: 8.43
SMILES: CCS(=O)(=O)c1ccc2[nH]c(O[C@H]3CC[C@H](c4ccccc4)CC3)nc2c1

solubility kinetic (physchem): 39.7 µM (≈ 15.1 µg/mL) | remaining at 0.5 h (in vitro): 98.6% | remaining at 0.5 h (Rattus norvegicus): > 99.9% | pIC50 [1]: 8.53 | concentration at 0.5 h [5]: 2.9 ng/mL
SMILES: CCS(=O)(=O)c1ccc2[nH]c(Oc3ccc(-c4ccccc4)nc3)nc2c1
Activity (Mus musculus [2]): 50.8% | Activity (Mus musculus [3]): Dose-dependent effect | Activity (Mus musculus [4]): Non-toxic

solubility kinetic (physchem): 2.5 µM (≈ 0.946 µg/mL) | remaining at 0.5 h (in vitro): > 99.9% | remaining at 0.5 h (Rattus norvegicus): > 99.9% | pIC50 [1]: 8.55
SMILES: CCS(=O)(=O)c1ccc2[nH]c(Oc3ccc(-c4ccccc4)cc3)nc2c1

solubility kinetic (physchem): 0.3 µM (≈ 0.117 µg/mL) | remaining at 0.5 h (in vitro): > 99.9% | remaining at 0.5 h (Rattus norvegicus): > 99.9% | pIC50 [1]: 8.58
SMILES: CCS(=O)(=O)c1ccc2[nH]c(C(=O)c3ccc(-c4ccccc4)cc3)nc2c1
